These results are taken from ChEMBL document CHEMBL1152963, “Synthesis and antimicrobial activity of 4-hydroxy-4-(pyridyl)alk-3-en-2-ones” (2009).

≈ marks a conversion by molar mass, not a printed value.

Type in all cases: functional
One experiment has as its system Bacillus subtilis. Put plainly: Antimicrobial activity against Bacillus subtilis ATCC 11229 after 24 hrs by dilution susceptibility assay. The settings on record: ATCC 11229, 24 h. The gist of the method:
(§1)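 Broth microdilution MIC per CLSI recommendations, ATCC strains, 96-well format, no agitation; inoculum 2 × 10⁵ bacterial cells per well; incubated 24 h at 37 °C; MIC as average of 3 independent experiments.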

In another experiment the test system is Escherichia coli. Nature of the experiment: Antimicrobial activity against Escherichia coli […] after 24 hrs by dilution susceptibility assay. The gist of the method: as §1
The subject of a further experiment is Staphylococcus aureus. Nature of the experiment: Antimicrobial activity against Staphylococcus aureus ATCC 6538 after 24 hrs by dilution susceptibility assay. The settings on record: ATCC 6538, 24 h. In short, it runs like this: as §1

By MIC is commonly meant the lowest concentration that inhibits growth of the organism. Read a high MIC as a less susceptible organism. With `CCCCC(=O)/C=C(\O)c1ccccn1`, the MIC with Bacillus subtilis amounted to 48.1 µg/mL (≈ 235 µM); in the experiment on Escherichia coli, 47.7 µg/mL (≈ 232 µM); in the experiment with Staphylococcus aureus it was 96.5 µg/mL (≈ 470 µM).
Taken in the same sequence, the figures for `CCC(=O)/C=C(\O)c1ccccn1` were 211 µg/mL (≈ 1190 µM), 195 µg/mL (≈ 1100 µM) and 23.6 µg/mL (≈ 133 µM).
In the same order, the values of `CCCC(=O)/C=C(\O)c1cccnc1` are 200 µg/mL (≈ 1050 µM), 94.1 µg/mL (≈ 492 µM) and 193 µg/mL (≈ 1010 µM).
In the case of `O=C(/C=C(\O)c1cccnc1)c1ccccc1`, the figures for the MIC with Bacillus subtilis, against Escherichia coli and in the experiment on Staphylococcus aureus were 94.6 µg/mL (≈ 420 µM), 95.8 µg/mL (≈ 425 µM) and 95.1 µg/mL (≈ 422 µM), respectively.
In the same order, the values of `CCC(=O)C(C)C(=O)c1ccccn1` (stereo unspecified) are 786 µg/mL (≈ 4110 µM), 391 µg/mL (≈ 2040 µM) and 758 µg/mL (≈ 3960 µM).
`CC(=O)/C=C(\O)c1cccnc1`: the MIC in the experiment with Bacillus subtilis turned out to be 397 µg/mL (≈ 2430 µM); with Escherichia coli, 402 µg/mL (≈ 2460 µM); against Staphylococcus aureus, 392 µg/mL (≈ 2400 µM).
In the same order, the values of `CCCCC(=O)/C=C(\O)c1cccnc1` are 95.4 µg/mL (≈ 465 µM), 95.4 µg/mL (≈ 465 µM) and 95.5 µg/mL (≈ 465 µM).
As for `CCC(=O)/C=C(\O)c1cccnc1`, the MIC with Bacillus subtilis was found to be 374 µg/mL (≈ 2110 µM); against Escherichia coli it was 379 µg/mL (≈ 2140 µM); against Staphylococcus aureus, 380 µg/mL (≈ 2150 µM).
As for `CC1(C)S[C@@H]2[C@H](NC(=O)[C@H](N)c3ccccc3)C(=O)N2[C@H]1C(=O)O` [AMPICILLIN], the values for the MIC in the experiment on Bacillus subtilis, with Escherichia coli and in the experiment on Staphylococcus aureus were 12.5 µg/mL (≈ 35.7 µM), 6.99 µg/mL (≈ 20 µM) and 3.19 µg/mL (≈ 9.13 µM), respectively.
In the same order, the values of `CC(=O)/C=C(\O)c1ccccn1` are 190 µg/mL (≈ 1160 µM), 379 µg/mL (≈ 2320 µM) and 46.9 µg/mL (≈ 287 µM).
Taken in the same sequence, the figures for `O=C(/C=C(\O)c1ccccn1)c1ccccc1` were 24.5 µg/mL (≈ 109 µM), 24.1 µg/mL (≈ 107 µM) and 47.4 µg/mL (≈ 210 µM).
Taken in the same sequence, the figures for `CCCC(=O)/C=C(\O)c1ccccn1` were 97.2 µg/mL (≈ 509 µM), 97.8 µg/mL (≈ 512 µM) and 192 µg/mL (≈ 1000 µM).
